Assay outcomes (PubChem)
The list is not random: actives were taken first. Their share in the collection is about 3.9%.
HSF1 inhib = HSF1 inhibitors in luciferase reporter cells, primary screen, cell-based, NIH3T3, luminescence. NIH3T3-HGL HSE-luciferase, MG132-induced, luminescence 8 h; hits give low values. activity change, negative = inhibition, % at 7.5 µM (by protocol). 0.77% of 300,000 active. AID 2098, 2009;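 active = more than half of replicate wells show activity change below -50%, luminescence cut by over half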;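 also: luciferase reports HSF-1 transcriptional activity via heat shock element; 0% = median of DMSO wells and -100% = zero luminescence signal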
HSP90 refold inh = HSP90 inhibitors, primary screen, cell lysate, luminescence; Heat shock protein HSP 90 (rabbit reticulocyte lysate; luciferase refolding); Rabbit reticulocyte lysate, luciferase refolding luminescence, 3 h; inhibition, % at 5.6 µM; 0.91% of 290,000 active; AID 1789, 2009;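 active = inhibition above the screen-wide mean plus 3 SD, computed separately per campaign, cut at about 16% in these data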;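 also: 0% = DMSO wells and 100% = 60 µM geldanamycin wells; inhibitors lower the luminescence because luciferase stays unfolded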
DNA FID counter = compounds displacing fluorescent DNA intercalator, primary screen, artefact control for HCV NS3 helicase inhibitor project, biochemical, FID fluorescence; DNA fluorescent intercalator displacement; inhibition, % at 7.9 µM; 0.17% of 290,000 active; in the data active = inhibition above about 37%;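 also: 0% = vehicle and 100% = reference compound; higher means more ethidium bromide displaced from hairpin DNA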
NS3 helicase inh = inhibitors of HCV NS3 helicase, primary screen, biochemical, Cy5 molecular beacon fluorescence. inhibition, % at 10.9 µM. 0.56% of 290,000 active. Hepatitis C virus NS3 helicase. NS3 helicase DNA unwinding. AID 1800, 2009;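 active = inhibition above the mean of all tested compounds plus 3 SD, set per campaign, cut at about 35% in these data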;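 also: 0% = DMSO wells and 100% = thioflavine S control wells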
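Assay system – hepatitis C virus NS3 helicase domain fragment enzyme · Buffer or medium – MOPS pH 6.5, MgCl2, DTT, Tween20, BSA · Reagent – Cy5/quencher beacon DNA duplex and ATP to start · Compound – single 10.9 µM dose · Timing – 1 h at 25 °C · Technique – Cy5 beacon fluorescence read at start and 1 h · Measure – % inhibition of unwinding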
core dimer inh = inhibitors of HCV core protein dimerization, primary screen, biochemical, TR-FRET, high-throughput; TR-FRET GST/Flag-core106 dimerization, 1536-well; inhibition, % at 5 µM; 0.33% of 300,000 active;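 active = inhibition above the mean of all tested compounds plus 3 SD, set per screening campaign, cut at about 45% in these data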
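test system = GST/Flag-tagged HCV core106 proteins | probe or stimulus = Eu donor and XL665 acceptor anti-tag antibodies | times = compound-protein-antibody incubation 4 h at 22.5 °C | signal = TR-FRET, excitation 340 nm, emission 617 and 671 nm | measure = percent inhibition of core106 dimerization signal | controls = wells lacking GST-core106 and wells with excess unlabelled core106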
HSF-1 act = HSF-1 activators, primary screen, NIH3T3-HGL cells, MG132 stress, luminescence, single point | NIH3T3-HGL HSF-1 luciferase reporter, 8 h; 100% = twice DMSO control signal | activation, % at 9 µM | 1.7% of 300,000 active | AID 504408, 2011;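 active = mean replicate activation of at least 50% with a set share of replicates each reaching 50%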;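 also: 0% = median of the neutral control wells and 100% = twice that signal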
An asterisk follows results filed as active; . = not tested or not shown.

SMILES | HSF1 inhib | HSP90 refold inh | DNA FID counter | NS3 helicase inh | core dimer inh | HSF-1 act
Cc1ccc(S(=O)(=O)N2CCCCC2)cc1NC(=O)C1CC(=O)N(c2ccc3c(c2)OCCO3)C1 (stereo unspecified) | 3.1 | . | . | . | -4.0 | 0.3
Cc1cc(C)c(C#N)c(SCc2ccc([N+](=O)[O-])cc2)n1 | 7.5 | 3.6 | 10.2 | 1.6 | 1.2 | 52.6*
Cc1ccc2nc(NC(=O)CSCC(=O)OCC(=O)c3ccc(Br)cc3)sc2c1 | -66.3* | 49.9* | -4.6 | 5.3 | 4.7 | -73.3
COc1cc(/C=C(\C#N)c2nc3ccccc3[nH]2)cc(OC)c1O | 9.7 | 3.6 | 12.0 | 2.2 | -38.2 | 38.0
COC(=O)C1=C(C)NC(C)=C(C(=O)OC)C1c1ccc(-c2cc(Cl)ccc2Cl)o1 | 12.8 | 0.9 | -2.0 | 15.3 | -1.4 | 14.6
Cc1ccc(NC(=O)NC2CCCCC2)cc1Cl | . | -1.0 | -5.9 | -12.7 | -3.9 | .
C=CCn1c(SCc2cc([N+](=O)[O-])cc3c2OCOC3)nc2cc(C(=O)O)ccc2c1=O | 28.8 | 3.4 | -13.8 | -4.4 | 9.8 | 63.3*
Cc1ccccc1NC(=S)N(Cc1ccco1)C(C)c1ccccn1 (stereo unspecified) | 1.0 | -5.7 | -5.0 | -2.1 | 0.1 | 24.8
Cc1ccc2nc(-c3sc4nc(C)ccc4c3N)[nH]c2c1 | -41.7 | 11.7 | -10.9 | 9.7 | -25.4 | -54.0
O=C(NCc1nc(-c2ccc(Cl)cc2)no1)c1ccco1 | 12.7 | -2.8 | -11.3 | 12.3 | -4.1 | 55.8*
Cc1ccc(NC(=S)N=Nc2c(O)n(C)c3ccc(S(=O)(=O)N4CCOCC4)cc23)cc1 | 22.9 | 3.2 | 0.4 | 5.0 | . | 58.2*
CCCS(=O)(=O)c1nnnn1-c1cccc(OC)c1 | -94.7* | 1.2 | -1.3 | -2.8 | 5.0 | -94.7
CCCn1c(NC(=O)c2cccc(S(=O)(=O)N3CCCC3)c2)nc2ccccc21 | -54.4* | 0.2 | -26.7 | -9.6 | 11.2 | -52.4
O=C(COc1ccc(Nc2ccccc2)cc1)Nc1ccncc1 | -3.5 | . | . | . | -9.0 | -5.3
Oc1ccccc1C(Nc1nccs1)c1ccc2cccnc2c1O (stereo unspecified) | -57.1* | 3.8 | -11.9 | 7.2 | -2.4 | -63.8
Cc1nc2c([N+](=O)[O-])c(C)c(C)cc2[nH]1 | -0.4 | -0.8 | -0.3 | -5.2 | -3.9 | -15.9
COc1ccc(C(=O)NNC(=O)C2CCCN(C3CC(=O)N(c4ccccc4)C3=O)C2)cc1 (stereo unspecified) | 1.4 | 5.0 | -1.8 | 1.2 | 1.9 | -5.8
COC(=O)c1ccc2c(c1)C(C)(C)C(/C=C/c1ccc(OC)c(OC)c1OC)=[N+]2C | -12.7 | 4.6 | -36.7 | -7.4 | 5.7 | -14.2
CCOc1ccc(OCc2cccc(C(=O)O)c2)cc1 | -93.3* | . | . | . | -0.3 | -93.8
Cc1nc([N+](=O)[O-])c(Br)n1CC(=O)c1ccccc1 | 8.2 | 3.3 | 1.8 | 9.1 | 10.2 | 13.2
CCOC(=O)N1CCC(NC(=O)C2CCN(S(=O)(=O)c3c(C)noc3C)CC2)CC1 | -7.4 | 2.5 | -19.8 | -0.5 | -9.3 | -5.2
CCN(CCS(=O)(=O)c1ccc(Cl)cc1)C(=O)Nc1ccccc1 | -64.1* | -0.3 | -2.5 | 2.8 | 2.5 | -72.9
CC(=O)c1ccccc1OCCn1nnc(-c2ccc(C)cc2)n1 | 5.5 | -0.6 | -5.9 | -9.5 | 5.0 | -0.3
CCOC(=O)c1cnc(SCCc2ccccc2)nc1N | 53.6 | 6.7 | -13.8 | -6.7 | 0.4 | 88.5*
COc1ccc(-c2cc(C(=O)NCCCN3CCOCC3)c3cc(C(C)C)ccc3n2)cc1 | -5.4 | 0.3 | 37.2* | -85.6 | 5.8 | 6.1
CN=CC1=C(O)C(C(=O)OC)C(C)(C)CC1=O (stereo unspecified) | -11.2 | 5.4 | -6.1 | -1.7 | -4.2 | -13.5
Cn1nnc2c[n+](CC(=O)c3ccc4ccccc4c3)cc(Br)c21 | 40.8 | 2.9 | 3.4 | 8.1 | 17.3 | 92.7*
